For test [1], the target named is T1, Protein kinase C gamma type (Homo sapiens, UniProt P05129). Description: Inhibition of protein kinase C-gamma.
Test [2] concerns the target T2, Protein kinase C alpha type (Homo sapiens, UniProt P17252). Kind of test: Inhibitory concentration against protein kinase C-alpha using histone as substrate.
The target of test [3] is T3, Protein kinase C beta type (Homo sapiens, UniProt P05771). Kind of test: Inhibitory concentration against human protein kinase C-betaII using histone as substrate.
Target sequence in this assay (P05771 whole entry): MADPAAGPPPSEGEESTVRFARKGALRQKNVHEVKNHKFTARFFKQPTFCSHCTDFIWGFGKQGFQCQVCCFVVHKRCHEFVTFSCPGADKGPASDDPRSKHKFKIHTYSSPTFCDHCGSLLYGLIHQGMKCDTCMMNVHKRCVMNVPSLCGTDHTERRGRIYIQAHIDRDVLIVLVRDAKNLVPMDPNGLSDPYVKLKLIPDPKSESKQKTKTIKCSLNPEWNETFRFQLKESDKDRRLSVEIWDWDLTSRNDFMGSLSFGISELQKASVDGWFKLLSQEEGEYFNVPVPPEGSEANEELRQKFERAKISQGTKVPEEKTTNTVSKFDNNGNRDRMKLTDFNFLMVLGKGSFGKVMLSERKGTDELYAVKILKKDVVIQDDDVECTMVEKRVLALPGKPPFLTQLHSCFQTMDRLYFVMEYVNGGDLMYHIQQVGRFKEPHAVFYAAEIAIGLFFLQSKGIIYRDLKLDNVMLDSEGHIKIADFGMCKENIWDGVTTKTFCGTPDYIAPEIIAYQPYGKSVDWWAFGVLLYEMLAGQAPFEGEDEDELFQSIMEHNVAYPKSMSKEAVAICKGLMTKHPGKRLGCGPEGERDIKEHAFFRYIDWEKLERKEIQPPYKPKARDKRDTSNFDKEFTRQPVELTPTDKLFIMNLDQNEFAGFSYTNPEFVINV
The target in test [4] is T1, Protein kinase C gamma type. Kind of test: Inhibitory activity of 10 uM compound against protein kinase C-gamma using histone as substrate.
The target of test [5] is T2, Protein kinase C alpha type. Kind of test: Inhibitory activity of 10 uM compound against protein kinase C-alpha using histone as substrate.
The target of test [6] is T3, Protein kinase C beta type. Kind of test: Inhibition of protein kinase C-betaII at 10 uM.
Target sequence in this assay (P05771 2-671 limits assumed): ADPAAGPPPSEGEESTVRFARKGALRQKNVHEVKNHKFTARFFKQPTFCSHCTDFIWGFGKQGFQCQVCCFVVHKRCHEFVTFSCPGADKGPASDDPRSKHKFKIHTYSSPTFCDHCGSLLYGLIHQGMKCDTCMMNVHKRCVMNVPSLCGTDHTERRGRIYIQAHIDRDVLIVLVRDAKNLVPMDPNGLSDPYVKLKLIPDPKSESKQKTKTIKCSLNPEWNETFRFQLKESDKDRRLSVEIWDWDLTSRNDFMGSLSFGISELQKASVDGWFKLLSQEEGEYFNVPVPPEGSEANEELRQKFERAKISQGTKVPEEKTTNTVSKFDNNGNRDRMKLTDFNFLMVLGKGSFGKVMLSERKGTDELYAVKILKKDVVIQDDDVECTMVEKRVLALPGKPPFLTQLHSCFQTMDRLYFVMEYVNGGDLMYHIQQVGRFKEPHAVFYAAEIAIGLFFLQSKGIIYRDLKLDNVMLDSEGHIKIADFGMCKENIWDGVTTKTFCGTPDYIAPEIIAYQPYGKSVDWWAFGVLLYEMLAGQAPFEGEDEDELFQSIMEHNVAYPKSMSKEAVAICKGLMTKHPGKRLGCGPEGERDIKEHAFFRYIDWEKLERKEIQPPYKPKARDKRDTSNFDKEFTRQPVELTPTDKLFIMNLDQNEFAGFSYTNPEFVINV
Test [7] addresses Glycogen synthase kinase-3 beta (Homo sapiens, UniProt P49841). Kind of test: Effective concentration of compound against glycogen synthase kinase-3 in HEK293 cells. Type of test: functional, cell-based. In short, it runs like this: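 HEK293 cells exposed to compound; glycogen synthase activity then measured in cell extracts as ¹⁴C-UDP glucose incorporation into glycogen. EC₅₀ averaged from triplicate determinations.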

The results in this text go back to ChEMBL document CHEMBL1146654, “3-(7-Azaindolyl)-4-arylmaleimides as potent, selective inhibitors of glycogen synthase kinase-3” (Bioorg Med Chem Lett, 2004).

Glycogen synthase kinase-3 beta, sequence (P49841 whole entry): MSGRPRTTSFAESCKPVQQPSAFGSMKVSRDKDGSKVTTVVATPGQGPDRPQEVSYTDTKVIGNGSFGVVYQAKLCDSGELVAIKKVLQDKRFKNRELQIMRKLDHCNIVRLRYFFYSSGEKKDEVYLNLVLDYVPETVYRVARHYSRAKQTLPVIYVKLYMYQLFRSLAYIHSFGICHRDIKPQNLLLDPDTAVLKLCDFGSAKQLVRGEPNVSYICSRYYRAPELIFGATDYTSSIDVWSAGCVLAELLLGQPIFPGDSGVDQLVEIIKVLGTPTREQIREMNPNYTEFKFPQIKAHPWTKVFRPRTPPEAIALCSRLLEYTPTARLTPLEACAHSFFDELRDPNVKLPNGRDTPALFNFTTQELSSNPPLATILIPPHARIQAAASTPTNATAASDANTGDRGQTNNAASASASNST

Usually IC50 stands for the concentration needed to halve the response being measured. Turning to `COc1ccccc1C1=C(c2cn(CCCNS(C)(=O)=O)c3ncccc23)C(=O)NC1=O`, the half-maximal inhibitory concentration (IC50) in test [1] came out at 8.6 µM; in test [2], 4.7 µM; in test [3], 1.88 µM.
A word on the inhibition: it is the relative decrease from the control value, in per cent. A higher inhibition goes with a response far below the control. Take `COc1ccccc1C1=C(c2cn(CCCO)c3ncccc23)C(=O)NC1=O`: the results for the inhibition in test [4] and in test [5] were under 50% and 50%, respectively. Moreover, the IC50 in test [3] was found to be 1.44 µM.
`O=C1NC(=O)C(c2cn(CCCO)c3ncccc23)=C1c1cccc2ccccc12` registered an inhibition in test [4] of 50%. Moreover, the IC50 in test [2] amounted to 3.6 µM; in test [3], 0.27 µM.
On to `CCn1cc(C2=C(c3cn(CCCO)c4ncccc34)C(=O)NC2=O)c2cccnc21`, for which the inhibition in test [4] and in test [5] was under 50% throughout. Moreover, in test [3], the concentration for half-maximal inhibition (IC50) is 1.07 µM.
In the case of `COc1ccccc1C1=C(c2cn(CCCNS(N)(=O)=O)c3ncccc23)C(=O)NC1=O`, the half-maximal inhibitory concentration (IC50) stood at 6 µM in test [1] and 0.89 µM in test [3]. In test [5], this compound had an inhibition of under 50%.
As for `O=C1NC(=O)C(c2cn(CCCO)c3ncccc23)=C1c1ccc(F)cc1Cl`, in test [4], the inhibition is under 50%. The results for the half-maximal inhibitory concentration (IC50) in test [2] and in test [3] were 4.5 µM and 2.38 µM, respectively.
Regarding `O=C1NC(=O)C(c2cn(CCCO)c3ncccc23)=C1c1cccs1`, the inhibition in test [4], in test [6] and in test [5] was under 50% throughout.
Take `CN(C)CCCn1cc(C2=C(c3cccc4ccccc34)C(=O)NC2=O)c2cccnc21`: the IC50 in test [1] was found to be 2.8 µM; in test [2] it was 1.4 µM; in test [3], 0.24 µM.
With `O=C1NC(=O)C(c2cn(CCCO)c3ncccc23)=C1c1ccccn1`, the inhibition in test [4], in test [6] and in test [5] was under 50% each time.
With `COc1ccccc1C1=C(c2cn(CCCNC=O)c3ncccc23)C(=O)NC1=O`, the IC50 in test [1] was found to be 8.7 µM; in test [3], 2.73 µM. This compound also yielded an inhibition in test [5] of under 50%.
`O=C1NC(=O)C(c2cn(CCCO)c3ncccc23)=C1c1ccccc1Cl`: the half-maximal inhibitory concentration (IC50) in test [1] is 5.5 µM; in test [2] it was 4.4 µM; in test [3], 0.73 µM.
Regarding `O=C1NC(=O)C(c2cn(CCCO)c3ncccc23)=C1c1ccccc1C(F)(F)F`, the inhibition in test [4] and in test [5] was 50% each time. 1.85 µM corresponded to half-maximal inhibition in test [3] (IC50).
Regarding `COc1ccccc1C1=C(c2cn(CCCN)c3ncccc23)C(=O)NC1=O`, the inhibition is under 50% in test [4] and 50% in test [5]. This compound also displayed an IC50 in test [3] of 1.1 µM.
In the case of `CN(C)CCCn1cc(C2=C(c3ccccc3Cl)C(=O)NC2=O)c2cccnc21`, the values for the half-inhibitory concentration (IC50) in test [1], in test [2] and in test [3] were 3.6 µM, 4 µM and 1.16 µM, respectively.
One may read the EC50 as the concentration that produces a half-maximal response. In the case of `[Cl-].[Li+]` [CHLOROLITHIUM], the EC50 in test [7] is over 3000 µM.
